SIRT5 block – sirtuin-5 (human) deacylase inhibition. Q9NXA8. Purified SirT5, succinyl-peptide AMC, trypsin-coupled fluorescence. inhibition, % at 15 µM. 330,000 compounds, 1.1% hits; in the data active means inhibition above about 15%
Target sequence (Q9NXA8 whole entry, looked up): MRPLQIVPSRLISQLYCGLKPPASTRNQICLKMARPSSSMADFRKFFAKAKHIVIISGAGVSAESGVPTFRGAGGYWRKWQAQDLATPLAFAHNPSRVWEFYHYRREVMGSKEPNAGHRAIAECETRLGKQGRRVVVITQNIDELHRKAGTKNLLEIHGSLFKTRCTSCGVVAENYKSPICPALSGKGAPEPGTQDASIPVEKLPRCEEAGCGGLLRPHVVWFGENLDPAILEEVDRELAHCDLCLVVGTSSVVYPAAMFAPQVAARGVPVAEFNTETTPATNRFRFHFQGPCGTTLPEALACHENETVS
E-selectin induc – E-selectin induction on HUVECs. P16581. activation, % at 7.58 µM. HUVEC E-selectin immunofluorescence imaging; normalized: neutral wells 0, TNF-alpha wells 100. 260,000 compounds, 0.37% hits;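 active means mean E-selectin-positive cell signal at least 10% of the positive control, reached in at least 60% of replicates, without over 20% cell loss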
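Test system: HUVEC | Signal: Immunofluorescence imaging | Read-out: Percent E-selectin-positive cells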
S100A4 inh HTS – inhibitors of human S100A4 binding to myosin IIA peptide; P26447; S100A4/TAMRA-MyoIIA peptide fluorescence polarization; inhibition, % at 10.7 µM; 360,000 compounds, 0.14% hits;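 active means mean inhibition of at least 70% across replicates, with every replicate also reaching that level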
Target sequence (P26447 whole entry, looked up): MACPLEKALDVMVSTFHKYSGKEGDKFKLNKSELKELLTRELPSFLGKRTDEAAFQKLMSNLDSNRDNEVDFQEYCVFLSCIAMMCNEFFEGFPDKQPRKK
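Material: human S100A4 monomer with TAMRA-labelled myosin IIA peptide; buffer or medium: HEPES pH 7.2 with CaCl2, KCl, NaCl, DTT, Triton; compound dosing: one concentration per compound; schedule: 5 min incubation before reading; benchmarks: neutral control DMSO, positive control TFP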
FGF22 binding – FGF22 (human) thermal shift binding | Q9HCT0 | recombinant FGF22 thermal shift, SYPRO orange fluorescence; percent of sucrose octasulfate shift, DMSO zero | activity (Tm shift, normalised), % at 9.99 µM | 340,000 compounds, 1.5% hits | AID 651658;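 active means mean Tm shift, scaled 0 neutral to 100 positive control, at about 1.3% or above, every replicate too, limit read from the data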
Target sequence (Q9HCT0 whole entry, looked up): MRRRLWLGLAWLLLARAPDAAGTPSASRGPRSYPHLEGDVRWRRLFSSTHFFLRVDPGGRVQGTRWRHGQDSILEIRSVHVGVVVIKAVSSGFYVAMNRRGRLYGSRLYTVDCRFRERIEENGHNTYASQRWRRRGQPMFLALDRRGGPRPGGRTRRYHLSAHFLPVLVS
miR122 inh – blocks miR-122 activity in Huh7 sensor cells. activation (reporter increase), % at 12.5 µM. 340,000 compounds, 0.3% hits. Huh7 miR-122 Renilla luciferase sensor, 48 h; neutral wells = 0, positive control = 100;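 active means mean replicate activation score at least 90 and every replicate individually at or above 90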;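 further: higher luciferase means less miR-122 activity so hits act as miR-122 inhibitors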
* = called active by the depositor; . = no result given; [ ] = dose if it differs, or a comment. Most compounds without a hit are left out; they make up all but 2.5% or so of the library.

SMILES	SIRT5 block	E-selectin induc	S100A4 inh HTS	FGF22 binding	miR122 inh
C[C@H](CO)N1C[C@H](C)[C@H](CN(C)Cc2ccc3c(c2)OCO3)Oc2ccc(NC(=O)Nc3ccc(C(F)(F)F)cc3)cc2C1=O	1	0	-3	0	0[16.7 µM]
C[C@H](CO)N1C[C@H](C)[C@@H](CN(C)S(=O)(=O)c2ccccc2)Oc2ccc(NC(=O)Nc3ccc(C(F)(F)F)cc3)cc2CC1=O	19*	0	-12	-1	.
O=C(Nc1ccc([N+](=O)[O-])cc1)Nc1ccc(Cl)cc1F	3	.	-4	0	.
c1ccc(CCC2Cc3ccccc3N2)cc1 (centres undefined)	15*	0	-40	0	-5
CC(=O)Nc1ccc(C(=O)OCC(=O)NCc2ccc3c(c2)OCO3)cc1	.	0	3	43*	-8
O=C(Nc1cccc(Cl)c1)Nc1cccc(C(=O)O)c1	23*	.	-3	.	2
COc1ccc(CC(=O)Nc2cc(S(=O)(=O)N3CCOCC3)ccc2N2CCOCC2)cc1	-7	6	-3	43*	-3
N#Cc1ccc(OCCOCCNC2CCCC2)cc1	2	.	0	44*	.
C/C(=N\Nc1ccc(Cl)c(C(=O)O)c1)c1ccc[nH]1	24*	0	-2	0	-1
Nc1ccc(S(=O)(=O)c2ccc(N)c(N)c2)cc1	3	.	-4	0	11
CCOC(=O)N1CCC(NC(=O)Cn2nc(-c3ccccc3)ccc2=O)CC1	18*	.	-1	0	.
CN(C)CC(=O)Nc1ccc2c(c1)[C@@H]1C[C@H](CC(=O)N3CCc4ccccc4C3)O[C@@H](CO)[C@@H]1O2	-1	0	7	0	2[16.7 µM]
COc1ccc([C@H]2/C=C\CN(C(=O)c3ccc(C)cc3)[C@@H](C)C(=O)N2Cc2ccc(F)cc2)cc1	.	0	0	-1	-3
CN1CCS/C1=C/C=C1/SC(=S)N(Cc2ccccc2)C1=O	-1	.	-3	0	.
COCCNC(=O)CSc1nc2ccccc2c(=O)n1CC1CCCO1 (centres undefined)	.	.	.	.	286*
COc1ccccc1NS(=O)(=O)c1cc(NC(=O)CC(C)(C)C)ccc1N1CCOCC1	-5	-1	66	.	34
COc1ccccc1NC(=S)NCC1CCCCC1	-4	0	-1	0	182*
CN(C)CC(=O)N[C@H]1CC[C@@H](CC(=O)NCc2ccc(Cl)cc2)O[C@@H]1CO	6	0	82*	-1	.
C[C@@H]1CCCCO[C@H](CN(C)C)[C@@H](C)CN([C@@H](C)CO)C(=O)c2cc(NC(=O)NC3CCCCC3)ccc2O1	.	0	.	.	1[16.7 µM]
COc1ccc(Oc2ccc(/C=N/NC(=O)c3cccnc3)cc2[N+](=O)[O-])cc1	-22	.	2	43*	.
COc1cccc(NC(=S)/C(=C(\[O-])c2ccc([N+](=O)[O-])cc2)[n+]2ccccc2)c1	-6	0	2	43*	0
C[C@@H]1CN([C@H](C)CO)C(=O)CCCn2nncc2CO[C@@H]1CN(C)Cc1cccc(O)c1	-5	0	-3	0	-3[16.7 µM]
O=C(CN1CCOCC1)Nc1ccc(OC(F)(F)F)cc1	1	0	-4	0	.
COc1ccc2c3c(n(C)c2c1)[C@@H](CO)NCC31CCN(S(=O)(=O)c2ccc(C)cc2)CC1	.	0	.	0	.
O=C1C2C3c4ccccc4C(c4ccccc43)[C@@H]2C(=O)N1c1ccccn1 (some centres undefined)	1	.	-1	0	.
SMILES	SIRT5 block	E-selectin induc	S100A4 inh HTS	FGF22 binding	miR122 inh
C[C@@H]1CN([C@@H](C)CO)C(=O)c2cc(N(C)C)ccc2O[C@@H]1CN(C)C(=O)Nc1cccc2ccccc12	-2	39*	-1	-2	-7[16.7 µM]
COc1ccc(C)cc1NC(=O)c1ccc2c(c1)OCO2	.	.	.	.	13
CCC(C)/C(C)=N/NC(=O)c1cn(-c2ccccc2)nc1-c1ccccc1 (centres undefined)	.	0	.	.	.
CCc1ccc(S(=O)(=O)c2ccc(-n3nc(C)cc3N)cc2)cc1	112*	.	11	0	.
C[C@@H]1CCCCO[C@H](CN(C)Cc2ccc(C(=O)O)cc2)[C@H](C)CN([C@H](C)CO)C(=O)c2cc(NC(=O)Nc3ccccc3)ccc2O1	1	.	7	0	7[16.7 µM]
COc1cc(/C=N/NC(=O)c2cccc([N+](=O)[O-])c2)ccc1OC(=O)c1ccco1	-1	.	2	43*	.
Nc1nnc2cc(Cl)ccc2n1	.	2	-2	44*	-6
CCNC(=S)NNC(=O)CCc1nc2cc(Cl)ccc2n(Cc2ccccc2)c1=O	3	.	5	0	0
COC(=O)C1CC(O)CN1C(=O)Nc1ccccc1 (centres undefined)	0	0	-2	43*	.
COc1ccc(-c2ccc(C3[C@H]4CNC[C@@H]3N4Cc3cncnc3)cc2)cc1 (some centres undefined)	1	0	1	.	.
Cc1noc(C)c1S(=O)(=O)Nc1ccc2c(c1)CC(=O)N([C@@H](C)CO)C[C@@H](C)[C@H](CN(C)Cc1ccc(-c3ccccc3)cc1)O2	6	-1	0	0	-5[16.7 µM]
Cc1ccc(S(=O)(=O)N(C)C[C@H]2OCCCC[C@@H](C)Oc3ccc(NS(=O)(=O)c4c(C)noc4C)cc3C(=O)N([C@@H](C)CO)C[C@@H]2C)cc1	17*	.	-22	0	5[16.7 µM]
COc1ccc(/C=C/c2nc3ccccc3c(=O)n2-c2cccc(C(=O)O)c2)cc1	18*	0	-19	0	-4
O=C(c1cc2nc(-c3ccccc3)cc(C(F)(F)F)n2n1)N1CCCC1	21*	-1	-7	0	.
CC1(C)CCC(=O)N2CC[C@H]3C[C@H](OC(=O)Nc4ccc5c(c4)OCO5)C[C@@H]1[C@H]32	2	0	0	0	1
Cc1noc(C)c1CSCC(=O)Nc1cc(C(F)(F)F)ccc1N1CCOCC1	-1	41*	-2	0	7
O=C(O)CCn1ncc2ccccc2c1=O	-2	.	4	43*	-1
COc1cc(SC)ccc1C(=O)Nc1cccc(S(=O)(=O)NC2=NCCC2)c1	15*	0	5	0	1
C[C@H](CO)N1C[C@H](C)[C@H](CN(C)Cc2ccc(Oc3ccccc3)cc2)Oc2ccc(NC(=O)CCC(F)(F)F)cc2C1=O	15*	0	-7	0	-4[16.7 µM]
Cc1cc(C(=O)Nc2cccc3c2O[C@@H](CN(C)S(=O)(=O)c2cccs2)[C@@H](C)CN([C@H](C)CO)C3=O)n(C)n1	0	0	3	-1	28[16.7 µM]
